Many of the other results were omitted from the sample, so hits are more common in it than they were.
Fibroblast inh: blocks proliferation of human lung fibroblasts. LL 47 human lung fibroblast viability, ATP luminescence; active compounds read low. viability, % at 10 µM. 85,000 compounds, 1.1% hits. AID 719;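 active = viability at or below 50% in the single dose screen; inactive = viability above 50%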;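 note: compound exposure lasted 72 h before the ATP readout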
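Test system: LL 47 human lung fibroblasts / Quantity: 1,150 cells in each well / Medium: IMEM growth medium with 15% fetal bovine serum / Incubation: 72 h compound exposure at 37 °C after overnight plating / Detection: CellTiter-Glo luminescence measuring cellular ATP / Read-out: % viability versus median cells-only luminescence / Benchmarks: cell-only wells, no compound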
HUVEC prolif 384: human endothelial cell proliferation inhibition. HUVEC proliferation, CellTiter-Glo luminescence, 72 h; active compounds read low. viability, % at 10 µM (by protocol). 86,000 compounds, 1.1% hits. AID 648;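 active = viability at or below 30%; inactive = viability above 30%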
PTEN del growth: PTEN-deleted cell growth suppression | HCT116 PTEN-null viability, CellTiter-Glo, 60 h; active compounds read low | viability, % at 10 µM | 140,000 compounds, 1.2% hits | AID 827;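 active = viability at or below a set limit, 4 SD under the median of all tested compounds, cut at about 3.7% in these data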;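 note: PTEN knockout HCT116 line with beta catenin targeted HCT116 as companion control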
H69AR growth 86K: blocks growth of human H69AR lung tumor cells. H69AR lung tumor viability, ATP luminescence, 72 h; active compounds read low. 85,000 compounds, 6% hits. viability, % at 10 µM. AID 598;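 active = viability at or below 40%; inactive = viability above 40%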;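 note: multidrug resistant small cell line overexpressing MRP-1 efflux transporter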
HCT116 bCat-KO: beta-catenin-lacking colon tumor cell growth suppression. HCT116 beta-catenin knockout viability, CellTiter-Glo, 60 h; active compounds read low. viability, % at 10 µM. 140,000 compounds, 1.5% hits;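 active = viability at or under a set limit, the compound median less 4 SD, cut at about 6% in these data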
Numbers stand for hits; - = inactive; . = not tested or not shown.

SMILES	Fibroblast inh	HUVEC prolif 384	PTEN del growth	H69AR growth 86K	HCT116 bCat-KO
O=C(CC1(O)C(=O)N(C/C=C/c2ccccc2)c2ccccc21)c1ccccn1 (stereo not given)	-	-	-	24.5	-
CC[C@H](C)[C@H](NC(=O)c1ccc(Cl)cc1)C(=O)OCC(=O)c1ccc2c(c1)NC(=O)CO2	21	5.4	-	2.6	-
Cn1cc([N+](=O)[O-])c(C(=O)Nc2ccc(Br)cn2)n1	.	.	1.4	.	2.7
Cc1ccc(C2CC(=O)Nc3cc4c(cc32)OCCO4)s1 (stereo not given)	-	-	-	-	-
COc1ccc(-c2cc(C(=O)N3CC4(C)CC3CC(C)(C)C4)no2)cc1 (stereo not given)	-	-	-	-	-
Cc1ccc2ccc(C(Nc3ccccn3)c3ccccc3)c(O)c2n1 (stereo not given)	-	-	-	28	-
COc1ccc(C(=O)c2c(C(F)(F)F)oc3c2C(=O)c2ccccc2C3=O)cc1OC	2.4	4.7	1.9	1.6	1.3
COc1ccc(C(C[N+](=O)[O-])c2c(-c3ccccc3)cc3ccccn23)cc1 (stereo not given)	43.4	-	1.9	11.9	3.3
Cc1ccc(C(=O)CSc2nc(-c3ccccc3)ccc2C#N)cc1	.	.	-	.	-
CC(C)n1c(SCC(=O)Nc2nc3c(s2)CCCC3)nc2c1c(=O)n(C)c(=O)n2C	-	-	-	34	-
COCCCNC(=O)c1c(NC(=O)C2COc3ccccc3O2)sc2c1CCCC2 (stereo not given)	-	-	-	34.7	-
Brc1ccccc1-c1nnc(COc2cccc3cccnc23)o1	-	-	-	32.0	-
O=C(CSc1nnc(-c2ccco2)c(-c2ccco2)n1)Nc1ccccc1	-	-	-	-	-
COc1ccccc1NC(c1cccnc1)c1ccc2cccnc2c1O (stereo not given)	.	.	-	.	-
O=C(Cn1c(=O)n(CCCC(=O)NC2CCCC2)c(=O)c2ccccc21)NCCC1=CCCCC1	48.5	-	2.8	29.1	5.3
Cc1ccc2[nH]c3c(c2c1)CCC3=O	-	-	-	-	-
Cc1cc(NC(c2ccc(Cl)cc2)c2ccc3cccnc3c2O)no1 (stereo not given)	8.1	11	-	-	4.3
O=C(Nc1ccc(/C=C/c2nc3ccccc3o2)cc1)c1ccc(F)cc1	.	.	-	.	-
CCOc1ccc(N2CCn3c2nc2c3c(=O)n(CCc3ccccc3)c(=O)n2C)cc1	-	-	.	15	.
CCCOc1c(OC)cccc1C1CC(=O)Nc2cc3c(cc21)OCO3 (stereo not given)	-	-	-	16.5	-
Cc1ccc2c(=O)c(CN(C)C3CCN(C)CC3)c(C)[nH]c2c1C	-	-	.	-	.
CCCSc1nc2c(cnn2-c2ccccc2)c(=O)[nH]1	-	-	-	-	-
Cc1ccc(-n2c(=O)cc(NCc3cccnc3)[nH]c2=O)cc1	.	.	-	.	-
CC1CCCC(NC(=S)Nc2ccc(SC(F)F)cc2)C1C (stereo not given)	34	-	-	9.1	-
COc1ccc(N2CCN(c3ncnc4c3[nH]c3ccccc34)CC2)cc1	-	-	-	-	-
SMILES	Fibroblast inh	HUVEC prolif 384	PTEN del growth	H69AR growth 86K	HCT116 bCat-KO
COC(=O)Nc1nc2c(s1)CCCC2	-	-	1.0	-	1.1
COc1ccc(Cn2c(SCc3ccccc3C)nc3cc(OC)c(OC)cc3c2=N)cc1	.	.	1.1	.	1.6
Clc1cccc(Cl)c1CO/N=C/c1c(-c2ccccc2)nc2n1CCS2	.	.	-	.	-
Cc1nn(C)c(C)c1/C=N/N=C1\CCC2C3CCc4cc(O)ccc4C3CCC12C (stereo not given)	.	.	-	.	3.1
Cc1cc(C)n(-c2ccc(C(=O)OCC(=O)c3c(N)n(C)c(=O)n(C)c3=O)cc2)n1	-	-	-	-	-
COc1ccc(-c2noc(CSc3nnc(Cc4ccccc4)n3-c3ccc(Cl)cc3)n2)cc1	-	-	-	12.8	-
Cc1ccc(CNc2cc(-c3nn4c(C)nnc4s3)ccc2C)s1	-	-	-	-	-
CC(=O)c1c(C(C)=O)c(C)n(Cc2ccccc2)c1C	-	-	-	-	-
CCOc1ccc(Cl)cc1S(=O)(=O)N1CCN(c2ccc(C)c(C)c2)CC1	-	-	-	39	-
COC(=O)c1ccccc1NC(=O)CSc1nc(-c2ccco2)cc(C(F)(F)F)n1	-	-	-	24	-
Cc1ccc(S(=O)(=O)N2CCCC(C(=O)Nc3ccc(NC(=O)c4ccccn4)cc3)C2)cc1 (stereo not given)	-	-	-	20.6	-
CCOC(=O)c1c(C)[nH]c(C(=O)CN2C(=O)NC(CC)(c3ccccc3)C2=O)c1C (stereo not given)	-	-	-	37	-
CC(=C/C(=O)O)/C(=C/c1ccccc1)C(=O)O	.	.	-	.	-
CC(C)NC(=O)CSc1nc(Cc2cccs2)nc2ccccc12	.	.	-	.	-
C[N+](C)(C)c1ccc(/C=N/Nc2nc(Cl)c(C#N)c(Cl)c2Cl)cc1	.	.	-	.	-
CCOC(=O)CN1N=C(/C=C/c2ccc(OC)cc2)CCC1=O	.	.	-	.	-
COC(=O)c1ccc(C(=O)OC)c(NC(=O)CSCc2ccc(Br)cc2)c1	.	.	-	.	-
Cc1cnc(NC(=O)c2ccc(-c3nc4ccccc4s3)o2)s1	-	-	-	28.3	-
COc1cccc(NC(=O)OCCN2CCN(Cc3ccccc3)CCC2=O)c1	.	.	-	.	-
CC(C)Cn1c(=O)c(C(=O)Nc2ccccc2S(N)(=O)=O)c(O)c2ccccc21	.	.	-	.	-
O=C(OCC(=O)N1N=C(c2ccc(Cl)cc2)CC1c1ccco1)c1ccccc1O (stereo not given)	-	-	-	-	-
CCOC(=O)c1c(C)oc2ccc(OCc3cc(C(=O)OC)oc3C)cc12	-	-	-	-	-
O=C(Nc1ccc(Oc2ccccc2)cc1)C1CCCN(c2ncccn2)C1 (stereo not given)	-	-	-	39.6	-
O=C1N/C(=C\c2ccccc2)c2ccccc21	-	-	-	24.1	-
CCOC(=O)Nc1ccc(OC)cc1S(=O)(=O)N1CCCCC1	-	-	-	-	-
SMILES	Fibroblast inh	HUVEC prolif 384	PTEN del growth	H69AR growth 86K	HCT116 bCat-KO
O=C1c2ccccc2C2=Nc3ccccc3SC(c3ccc(Cl)cc3)C12 (stereo not given)	.	.	3.3	.	3.7
COc1ccc(C=C(C(C)=O)C(C)=O)cc1OC	-	-	-	22	-
O=C(Nc1ccc(Cl)cc1)OCCn1nnnc1C(c1ccccc1Cl)N1CCOCC1 (stereo not given)	-	-	-	-	-
CCOC(=O)c1ccccc1NC(=O)COC	-	-	-	-	-
CCc1ccc(C2C(C#N)=C(N)C(C#N)(C#N)C3=CCC(C(C)(C)C)CC32)cc1 (stereo not given)	-	2.3	-	-	-
O=C(CSc1nc(-c2ccco2)cc(C(F)(F)F)n1)NC1CCCC1	-	-	-	-	-
CCOC(=O)Nc1cc(=O)c2ccccc2o1	.	-	-	14.3	-
COc1cc(/C=N/S(=O)(=O)CCc2ccccc2)cc(OC)c1O	.	.	-	.	-
CCOC(=O)c1c(NC(=O)CN2CCCCC2)sc2c1CCC(C=O)=C2Cl	.	.	-	.	-
CCC1CSC(Nc2ccc(C(=O)/C=C/c3ccc(Br)cc3)cc2)=N1 (stereo not given)	.	.	2.8	.	5.4
Cc1cccc(NC(c2ccc(C)s2)c2ccc3ccc(C)nc3c2O)n1 (stereo not given)	.	.	1.7	.	2.4
N=c1c2c(-c3ccccc3)c(-c3ccccc3)oc2ncn1CCCN1CCOCC1	-	8.9	-	-	-

Bioassay records: PubChem BioAssay, SRMLSC
